Assay outcomes: PubChem BioAssay, Broad Institute
esBAF inh – Bmi1 luciferase reporter increase in mESCs, primary screen, esBAF inhibitor project, mouse ES cells, Bmi1 luciferase knock-in, single point; 24 h; 100% = twice the neutral-well signal; reporter increase, % at 12.5 µM; actives 2% (n = 350,000); AID 602393, 2012; in the data active = activation above about 40%; inconclusive = no clear call, values can overlap the other calls;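 note: 0% = median of the plate's neutral control wells and 100% = double that signal; a rise in the Bmi1 reporter signal indicates esBAF inhibition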
CASP6 VEID inh – human caspase-6 inhibitors, primary screen, biochemical, VEID-R110 fluorescence, single point, set 2 | P55212 | AID 686996, 2013 | purified caspase-6, Z-VEID-R110 cleavage fluorescence | actives 0.53% (n = 350,000) | inhibition, % at 12.5 µM;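 active = mean inhibition across replicates at least about 35%, with every replicate also reaching that limit, limit read from the data; inconclusive = only one of the two criteria met; inactive = neither criterion met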;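 note: 0% = median of neutral control wells and 100% = no fluorescence left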
NSD2 HMT inh – NSD2 histone methyltransferase inhibitors, primary screen, biochemical, AlphaScreen, single concentration, set 2; actives 0.54% (n = 310,000); AID 743445, 2014; inhibition, % at 12.5 µM; NSD2 peptide methylation, 120 min; in the data active = inhibition above about 50%
Wnt bcat act – Wnt/beta-catenin pathway activators, primary screen, cell-based, plate reader, single point. Wnt/beta-catenin reporter cell assay, activator. actives 1.2% (n = 300,000). activation, % at 9.35 µM; in the data active = activation above about 30%, passing the limit was not always enough; inconclusive = no clear call, values can overlap the other calls;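 note: 0% = neutral control wells and 100% = positive control wells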
MITF TRPM1 HTS – activators of MITF-driven TRPM1 promoter reporter, primary screen, cell-based, SK-MEL-5, luciferase, single point | activation, % at 12.5 µM | AID 588334, 2011 | SK-MEL-5 TRPM1-promoter luciferase, 24 h; % of positive control, neutral wells = 0 | actives 0.75% (n = 300,000);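 active = mean activation of at least 80% with every replicate also reaching 80%; inconclusive = mean reaches 80% but some replicate falls short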;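 note: 0% = neutral control wells and 100% = parthenolide positive control wells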
XiGFP reactiv – activators of inactive X chromosome reactivation, primary screen, imaging, XiGFP fibroblasts, GFP high-content imaging, set 2; XiGFP mouse fibroblasts, % GFP-positive cells imaging, 3 d; cells co-treated with 5-aza-dC sensitizer; scaled so ellipticine positive control = 100%; activation, % at 7.58 µM; actives 0.055% (n = 360,000); AID 743238, 2013;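 active = mean normalized replicate activation at least 10% and every replicate at or above 10%; inconclusive = only one of the two criteria met; inactive = mean below 10% and not all replicates reach 10%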;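 note: 0% = median of on-plate neutral control wells and 100% = ellipticine 6 µM median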
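System: 68-5-11 XiGFP fibroblast line; Timing: 3 days compound exposure; Compound dosing: one concentration, pinned; Benchmarks: positive control ellipticine, 6 µM final; Buffer or medium: DMEM containing 5-aza-dC.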
* marks the source's active call; other numbers are inactive results; ? = inconclusive; · = not tested or not shown. Shown are actives, neighbours in structure and some others; about 3% of the full set was active somewhere.

SMILES	esBAF inh	CASP6 VEID inh	NSD2 HMT inh	Wnt bcat act	MITF TRPM1 HTS	XiGFP reactiv
COc1ccc(/C=C/c2noc(-c3ccccc3O)n2)cc1	·	·	-2	·	98*	0
O=C1N=C(N2C=CC(=C3C=CNC=C3)C=C2)/C(=C/N=NC(=O)c2ccccc2O)S1	6	36*	16	-1	0	0
O=C(COC(=O)c1ccc(Br)o1)Nc1ncc([N+](=O)[O-])s1	15	48*	1	8	24	-1
C[C@H]1COCc2cn(nn2)CC[C@@H](Cc2ccccc2)C(=O)N1	·	·	·	·	·	0
CCCNC(=O)Nc1ccc2c(c1)OC[C@H](C)N(C(=O)C1CC1)C[C@@H](C)[C@H](OC)CN(C)C2=O	-2	7	·	·	·	0
CCCC(=O)Nc1ccc(NC(=O)c2cc3ccccc3o2)c(OC)c1	53*	-8	-2	2	64	0
COc1ccc(/C=C/C(=O)c2ccc(O)cc2)cc1	17	5	·	1	47	·
O=C(c1cc(COc2cccc(C(F)(F)F)c2)on1)N1C[C@H]2CC[C@H]1C2	58*	0	-2	13	65	0
Nc1nc(-c2ccc(Cl)cc2)nnc1-c1ccc(Br)cc1	52*	-2	-2	51*	77	0
CC(C)(C)OC(=O)NNC(=O)c1cccs1	·	0	0	-3	6	0
O=C1N[C@H](Cc2ccccc2)COCn2nncc2CC[C@H]1Cc1ccccc1	·	1	·	·	·	0
N/C(=N\OC(=O)c1ccccc1Br)c1ccc([N+](=O)[O-])cc1	50*	4	9	7	·	0
Cc1nc(C2COc3ccccc3O2)sc1C(=O)O (stereo not drawn)	45*	-1	1	12	37	0
CC1CCN(C(=O)c2cc3ccccc3o2)CC1	57*	·	1	·	·	·
COc1ccccc1C(=O)Nc1ccc2c(c1)OCCO2	59*	·	-1	·	37	·
O=C(C[n+]1cc(-c2ccc(F)cc2)n2c1CCC2)c1cccs1	46*	-2	-1	-2	·	0
CN(C)c1ccc(/C=C2\CCCc3c2nc2ccccc2c3C(=O)O)cc1	59*	0	-2	18	70	0
CCOC(=O)c1cccc(N/C=C/C(=O)c2ccc(OC)c(OC)c2)c1	53*	·	1	·	25	·
COc1ccc(CCN2CCCC(CN(C)C(=O)c3cc(C)oc3C)C2)cc1 (stereo not drawn)	72*	-8	1	?	75	0
CCC(=O)c1ccc(OCc2ccc(C(=O)OC)cc2)cc1	60*	-1	-2	-3	-4	1
COc1ccc2cc3c(N)c(C(=O)NCc4ccco4)sc3nc2c1	72*	·	5	·	65	·
COc1ccc(C(=O)O/N=C(\N)c2ccc(Cl)cc2)cc1	?	-2	-2	37*	89*	0
CCc1cc(-c2ccc3c(c2)COc2c4ccccc4nn2-3)on1	3	·	·	20	73	0
CCOC(=O)C1(Cc2ccccc2C)CCCN(C(=O)CCc2cccnc2)C1 (stereo not drawn)	·	60*	-1	2	43	0
CCOC(=O)c1cnn(-c2ccccc2)c1-n1cccc1	-4	·	-1	6	0	·
SMILES	esBAF inh	CASP6 VEID inh	NSD2 HMT inh	Wnt bcat act	MITF TRPM1 HTS	XiGFP reactiv
Cc1ccc(O)c(-c2cc3ccccc3[nH]2)c1	30	·	5	37*	20	·
CO[C@H]1CN(C)C(=O)c2ccc(NC(C)=O)cc2OC[C@@H](C)N(C(=O)c2cccnc2)C[C@@H]1C	-1	-1	·	·	·	1
O=C(NCc1ccco1)c1ccc(Br)c(S(=O)(=O)N2CCCCC2)c1	14	72*	8	·	-14	·
CC(=O)Nc1cccc2c1O[C@@H](CN(C)S(C)(=O)=O)[C@H](C)CN(C)C2=O	·	·	·	·	·	0
CCOC(=O)N1CCN(C(=O)COc2ccccc2[N+](=O)[O-])CC1	·	1	1	-2	-6	0
CO[C@H]1CN(C)C(=O)c2ccc(NC(=O)c3cc(C)on3)cc2OC[C@H](C)N(CC2CC2)C[C@@H]1C	-12	-6	·	·	·	0
COc1ccc(S(=O)(=O)N[C@H]2C=C[C@H](CC(=O)N3CCC(Cc4ccccc4)CC3)O[C@@H]2CO)cc1	-6	-2	·	·	·	0
CC(C)(C)C1CCC(=NNc2nc3ccccc3[nH]2)CC1 (stereo not drawn)	·	-4	6	0	-5	0
O=c1c2sc(-c3ccccc3)cc2nc2n1CCCCC2	·	4	-7	56*	·	0
CC1CCN(C(=O)c2ccc3c(c2NCCO)C(=O)c2ccccc2C3=O)CC1	·	·	·	·	-4	·
O=C1NC(=Nc2ccccc2Cl)S/C1=C\c1cccc([N+](=O)[O-])c1O	-3	39*	60*	-1	·	0
COCCCNC(=S)NNC(=O)c1ccc(C(C)(C)C)cc1	·	0	0	1	3	0
COC(=O)[C@H]1[C@H](CO)[C@H]2Cn3c(cccc3=O)[C@H]2N1CC1CCOCC1	-8	70*	·	·	·	0
COc1ccc(/C=C/C(=O)c2c(C)nc3ccccn23)cc1	69*	·	0	·	·	·
CCC(=O)N1CCC2(CC1)CN(C(=O)Cc1ccccc1)[C@@H](CO)c1c2c2ccc(OC)cc2n1C	·	0	·	·	·	0
O=C(COC(=O)c1ccc([N+](=O)[O-])s1)NC(=O)NCc1ccccc1	-11	44*	2	-4	-1	0
O=C(CSc1nnc(-c2cccnc2)o1)Nc1ccc(F)cc1	11	1	1	7	·	0
CCCSc1nc2sc3c(c2c(=O)[nH]1)CC(C)CC3 (stereo not drawn)	·	7	-2	4	0	0
C[C@@H]1CN([C@@H](C)CO)C(=O)c2cc(C#CC3CC3)cnc2O[C@@H]1CN(C)C(=O)c1ccccc1	0	0	·	·	·	0
C[C@@H]1CN([C@H](C)CO)C(=O)c2cc(/C=C/c3ccccc3)cnc2O[C@H]1CN(C)C(=O)c1cnccn1	0	0	·	·	·	-1
Cc1ccc(N2CN(CCC3=CCCCC3)CNC2=S)cc1	-2	-2	4	49*	·	0
COc1ccc(CNC(=O)C2CCN(S(=O)(=O)c3ccc4nc5c(c(C(=O)O)c4c3)CC(C)CC5)CC2)cc1 (stereo not drawn)	-4	36*	18	-2	8	0
Cc1ccc(/C=C/C(=O)Nc2ccc([N+](=O)[O-])cc2)o1	64*	4	·	10	56	·
COc1ccc(OCc2cc(C(=O)N(C)Cc3nccn3C)no2)c2ccccc12	0	1	5	-2	-28	0
Cc1ccc(NC(=O)c2ccccc2)cc1C	27	0	·	8	17	0
O=C(Nc1cc(F)ccc1F)N[C@@H]1CC[C@H](CCn2cc(C3CCCC3)nn2)O[C@@H]1CO	·	2	·	·	·	0
